The text below walks through data of ChEMBL document CHEMBL4765378, “Discovery of simplified benzazole fragments derived from the marine benzosceptrin B as necroptosis inhibitors involving the receptor interacting protein Kinase-1” (Eur J Med Chem, 2020).

Active and inactive are the calls of the source. No cut-off for these calls is given here. Where a SMILES comes first, the peptide text is derived from it. The star is where a group is joined. Cbz = O=C(OCc1ccccc1)*; CH2F = FC*

Data set [1] has as its target T1, Receptor-interacting serine/threonine-protein kinase 1 (Homo sapiens) (UniProt Q13546).
T1 sequence (whole entry): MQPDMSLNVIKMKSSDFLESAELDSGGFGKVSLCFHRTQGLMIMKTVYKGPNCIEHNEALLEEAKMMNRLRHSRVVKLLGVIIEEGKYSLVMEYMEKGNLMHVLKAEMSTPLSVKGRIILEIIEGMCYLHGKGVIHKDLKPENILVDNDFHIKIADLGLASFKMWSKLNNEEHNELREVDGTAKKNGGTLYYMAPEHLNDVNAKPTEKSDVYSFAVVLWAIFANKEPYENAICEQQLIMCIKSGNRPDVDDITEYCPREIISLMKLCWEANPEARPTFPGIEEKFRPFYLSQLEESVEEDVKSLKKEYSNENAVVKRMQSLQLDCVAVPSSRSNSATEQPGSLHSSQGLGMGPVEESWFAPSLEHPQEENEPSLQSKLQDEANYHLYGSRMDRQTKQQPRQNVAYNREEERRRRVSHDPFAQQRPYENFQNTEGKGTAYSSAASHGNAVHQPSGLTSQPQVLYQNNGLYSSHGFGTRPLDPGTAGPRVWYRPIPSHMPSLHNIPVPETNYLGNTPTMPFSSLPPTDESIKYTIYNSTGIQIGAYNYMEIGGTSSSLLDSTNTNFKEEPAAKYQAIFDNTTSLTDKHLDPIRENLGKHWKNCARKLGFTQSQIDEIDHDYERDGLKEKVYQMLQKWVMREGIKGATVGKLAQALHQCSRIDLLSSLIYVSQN
The data set is described as follows: Inhibition of RIPK1 in human FADD-deficient Jurkat I 2.1 cells assessed as protection against TNFalpha-induced necroptosis by measuring remaining viable cells at 10 uM measured after 24 hrs by MTS assay relative to TNFalpha. In kind it is cell-based. The method in brief: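 FADD-deficient Jurkat cells co-treated 24 h with 10 ng/ml human recombinant TNF-α and 10 μM compound; MTS viability normalized to DMSO control (100%); protection delta = viability with TNF-α plus compound minus viability with TNF-α alone (negative if toxic); n = 3.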
(Tetrazolium dyes change colour on reduction, which living cells bring about.)

In data set [2] the test system is Jurkat. Kind of data set: Protection against staurosporine-induced apoptosis in human Jurkat assessed as increase in cell viability at 20 uM measured after 24 hrs by MTS assay. In kind it is functional, cell-based.
Data set [3] has as its system Jurkat. Kind of data set: Protection against TRAIL-induced apoptosis in human Jurkat assessed as increase in cell viability at 20 uM measured after 24 hrs by MTS assay. It is filed as functional, cell-based.
A short description of data set [4]: Cytotoxicity against human FADD-deficient Jurkat I 2.1 cells assessed as reduction in cell viability at >10 uM measured after 24 hrs by MTS assay. It is filed as cell-based. To be noted: jurkat i 2.1, 24 h.

Consider `CCNC(=O)CNc1nc2ccc([N+](=O)[O-])cc2[nH]1`, for which the Activity in data set [1] amounted to 1.9%.

Turning to `C=CCNc1nc2ccc([N+](=O)[O-])cc2[nH]1`, in data set [1], the Activity was determined as 4.7%.

For `O=[N+]([O-])c1cccc2nc(NCc3ccccc3)[nH]c12`, the Activity in data set [1] is 5.1%.

In the case of `CCNc1nc2ccc(-c3cccc([N+](=O)[O-])c3)cc2[nH]1`, in data set [1], the Activity is -19.4%.

Consider `CCNc1nc2ccc(-c3cccc(OC)c3)cc2[nH]1`, for which the Activity in data set [1] was -12.8%.

Consider `CC(C)[C@H](NC(=O)OCc1ccccc1)C(=O)N[C@@H](C)C(=O)N[C@@H](CC(=O)O)C(=O)CF` (Cbz-Val-Ala-Asp-CH2F), for which the outcome with Jurkat [2] and in the data set with Jurkat [3] was inactive.

As for `CCCCNc1nc2ccc(C(=O)NCc3ccccc3)cc2[nH]1`, the Activity in data set [1] is 5%.

`O=[N+]([O-])c1cccc2nc(Nc3ccccc3)[nH]c12`: in data set [1], the Activity was determined as 0%.

For the compound `CCNc1nc2ccc(-c3ccccc3Cl)cc2[nH]1`, the Activity in data set [1] stood at 4.9%.

Regarding `CCCCNc1nc2ccc(I)cc2[nH]1`, in data set [1], the Activity was -16.3%.

On to `CCCCCCCCNc1nc2ccc([N+](=O)[O-])cc2[nH]1`, for which, in data set [1], the Activity is 6.4%.

On to `O=[N+]([O-])c1cccc2nc(NC3CCCCC3)[nH]c12`, for which the Activity in data set [1] is 13%.

Consider `CCCCNc1nc2ccc(-c3cn(Cc4ccccc4)nn3)cc2[nH]1`, for which the Activity in data set [1] is -10.5%.

As to `CCCCCCNc1nc2ccc([N+](=O)[O-])cc2[nH]1`, in data set [1], the Activity was 23.6%.

`CCCCNc1nc2cc(C(F)(F)F)cc(Br)c2[nH]1`: the Activity in data set [1] worked out at 23.7%.

With `O=[N+]([O-])c1ccc2nc(Nc3ccc(C(F)(F)F)cc3)[nH]c2c1`, the Activity in data set [1] is -30.8%.

Consider `Clc1ccc2nc(NC3CCCCC3)[nH]c2c1`, for which the Activity in data set [1] was 38.2%.

Take `CC(C)CNc1nc2ccc([N+](=O)[O-])cc2[nH]1`: the Activity entry in data set [4] is “Toxic”; in data set [1], 53.7%.

Turning to `CCCCNc1nc2ccc(C#C[Si](C)(C)C)cc2[nH]1`, the Activity in data set [1] was -18.5%.

Take `C#CCNc1nc2ccc([N+](=O)[O-])cc2[nH]1`: in data set [1], the Activity is 3.4%.

For the compound `O=[N+]([O-])c1ccc(Nc2nc3ccc([N+](=O)[O-])cc3[nH]2)cc1`, the Activity in data set [1] was 3.6%.

Regarding `O=[N+]([O-])c1ccc2nc(Nc3ccc(Br)cc3)[nH]c2c1`, the Activity in data set [1] was -6.1%.

As for `CC(C)Nc1nc2ccc([N+](=O)[O-])cc2[nH]1`, in data set [1], the Activity was 16.2%.

`CCCCNc1nc2ccc(C(=O)NCCCc3ccccc3)cc2[nH]1`: in data set [1], the Activity was -3.6%.

In the case of `O=[N+]([O-])c1ccc2nc(NCc3ccccc3)[nH]c2c1`, the Activity in data set [1] was 9%.

In the case of `CC(C)Nc1nc2cccc([N+](=O)[O-])c2[nH]1`, the Activity in data set [1] was 1%.

For the compound `CCCCNc1nc2ccc(-c3cccs3)cc2[nH]1`, the Activity in data set [1] is -20.5%.

Turning to `CCCNc1nc2ccc([N+](=O)[O-])cc2[nH]1`, the Activity in data set [1] came out at 20%.

Turning to `CCNc1nc2ccc([N+](=O)[O-])cc2[nH]1`, the Activity in data set [1] stood at 6.4%.

For the compound `CCCCNc1nc2ccc(-n3cnnn3)cc2[nH]1`, in data set [1], the Activity is -1.32%.

Regarding `CCCCNc1nc2ccc([N+](=O)[O-])cc2s1`, the Activity in data set [1] amounted to 28%.

Consider `CCCCNc1nc2cccc([N+](=O)[O-])c2[nH]1`, for which, in data set [1], the Activity is 1.2%.

With `CCCCNc1nc2ccc(C(=O)OC)cc2[nH]1`, the Activity in data set [1] is 2.9%.

Consider `CCCCNc1nc2cccc(C(=O)OC)c2[nH]1`, for which the Activity in data set [1] stood at 29.2%.

Turning to `COC(=O)c1cccc2nc(NC3CCCCC3)[nH]c12`, the Activity in data set [1] was found to be 21.7%.

For `Brc1ccc2nc(NC3CCCCC3)[nH]c2c1`, in data set [1], the Activity stood at 43.7%.

Regarding `CCOC(=O)CNc1nc2ccc([N+](=O)[O-])cc2[nH]1`, the Activity in data set [1] was 15.3%.

With `N#Cc1ccc(Nc2nc3ccc([N+](=O)[O-])cc3[nH]2)cc1`, the Activity in data set [1] was -31.4%.

As to `CCNc1nc2ccc(Br)cc2[nH]1`, the Activity in data set [1] was 10.4%.

As to `CCCCNC(=O)CNc1nc2ccc([N+](=O)[O-])cc2[nH]1`, the Activity in data set [1] amounted to 4.6%.

With `Cc1ccc2nc(NC3CCCCC3)[nH]c2c1`, the Activity in data set [1] came to 7%.

As for `C#Cc1ccc2nc(NCCCC)[nH]c2c1`, the Activity in data set [1] was -21.3%.

Regarding `CCCCNc1nc2ccc(Br)cc2[nH]1`, the Activity in data set [1] was found to be 7.3%.

In the case of `Oc1ccc(-c2cc3cccnc3[nH]2)cc1`, the Activity in data set [1] amounted to 57.9%.

Consider `O=[N+]([O-])c1ccc2nc(Nc3ccccc3)[nH]c2c1`, for which the Activity result in data set [4] was “Toxic”; in data set [1], 41.9%.

For `COCCNc1nc2cccc([N+](=O)[O-])c2[nH]1`, the Activity in data set [1] is -2.3%.

As for `CCCCNc1nc2ccc(-c3cccc([N+](=O)[O-])c3)cc2[nH]1`, in data set [1], the Activity is -20.6%.

As for `CCCCNc1nc2ccc(C(=O)NCCc3ccccc3)cc2[nH]1`, in data set [1], the Activity stood at 2.6%.

Take `CCCCNc1nc2ccc(C#N)cc2[nH]1`: the Activity in data set [1] is 6.3%.

Take `CCCCNc1nc2ccc(-c3cccc(OC)c3)cc2[nH]1`: in data set [1], the Activity was -16.8%.

`O=C(Nc1nc2ccc([N+](=O)[O-])cc2[nH]1)c1ccccc1`: the Activity in data set [1] was -21.3%.

For `O=[N+]([O-])c1ccc2nc(NC3CCCCC3)[nH]c2c1`, the Activity entry in data set [4] was “Toxic”; in data set [1], 68.1%.

As for `O=[N+]([O-])c1ccc2sc(Cl)nc2c1`, in data set [1], the Activity was found to be 0.1%.

As for `CN(C)c1ccc(Nc2nc3ccc([N+](=O)[O-])cc3[nH]2)cc1`, the Activity in data set [1] was 14%.

In the case of `COCCNc1nc2ccc([N+](=O)[O-])cc2[nH]1`, the Activity in data set [1] came to 5.6%.
